Hits are enriched below; roughly 1.7% of the tested compounds scored in any of these assays.
HIV Rev-RRE inh: HIV Rev-RRE protein-RNA interaction inhibition. actives 0.79% (n = 97,000). P05866. inhibition, % at 8 µM. Rev peptide-RRE RNA binding, FRET;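 active means inhibition above the screen-wide mean plus 3 SD, cut at about 35% in these data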;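 further: 0% = median DMSO wells and 100% = median Neomycin B control wells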
Target sequence (P05866 whole entry, looked up): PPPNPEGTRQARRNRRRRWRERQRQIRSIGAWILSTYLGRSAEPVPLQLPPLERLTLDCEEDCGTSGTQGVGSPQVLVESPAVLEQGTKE
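Assay system: labelled RRE RNA duplex and labelled Rev peptide / Medium: HEPES pH 7.5 salt buffer with EDTA / Reagent: labelled Rev peptide / Schedule: 5 + 15 min at 25 °C / Signal: FRET, excitation 480 nm, emission 540 nm donor and 671 nm acceptor / Benchmarks: DMSO and neomycin B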
EphB4 ephrin blk: blocks human EphB4 binding to ephrin-B2 | P54760 | actives 0.15% (n = 97,000) | EphB4 LBD / TNYL-RAW-Alexa532 peptide, fluorescence polarization | inhibition, % at 7 µM | AID 720;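 active means inhibition above the screen-wide mean inhibition plus 3 SD, cut at about 15% in these data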;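 further: 0% = DMSO wells and 100% = excess unlabeled TNYL-RAW peptide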
S1P2 agonist: agonists of human S1P2 receptor; O95136; S1P2-expressing cell line, agonist reporter read-out; activation, % at 4.5 µM; actives 0.46% (n = 97,000); AID 729; in the data active means activation above about 16%;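 further: 0% = vehicle low control and 100% = maximal reference agonist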
Target sequence (O95136 whole entry, looked up): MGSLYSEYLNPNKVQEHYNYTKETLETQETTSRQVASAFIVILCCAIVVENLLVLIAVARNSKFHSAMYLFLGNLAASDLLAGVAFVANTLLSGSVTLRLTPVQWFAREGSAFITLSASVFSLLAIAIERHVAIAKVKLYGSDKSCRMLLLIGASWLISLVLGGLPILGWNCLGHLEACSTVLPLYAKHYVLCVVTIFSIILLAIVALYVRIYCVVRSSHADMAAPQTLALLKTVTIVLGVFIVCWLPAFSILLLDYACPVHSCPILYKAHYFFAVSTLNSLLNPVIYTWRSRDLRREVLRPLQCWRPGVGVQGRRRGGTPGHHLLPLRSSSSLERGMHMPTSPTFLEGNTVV
GALR2 antag: antagonists of human galanin receptor 2 (GALR2). O43603. GALR2-expressing cells, antagonist mode. inhibition, % at 4 µM. actives 0.39% (n = 140,000);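 further: cells stimulated with galanin 1-16 at roughly its EC80; 0% = agonist challenge control and 100% = basal control without agonist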
GALR2 agonist: agonists of human galanin receptor 2 (GALR2). O43603. GALR2-expressing cells, agonist activation read-out. activation, % (no concentration beside the values). actives 0.48% (n = 140,000). AID 803; in the data active means activation above about 5%, passing the limit was not always enough;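 further: 0% = vehicle buffer wells and 100% = reference agonist at full effect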
S1P2 antag: S1P2 (human) receptor antagonism. inhibition, % at 5 µM. AID 736. cell-based S1P2 antagonist assay, inhibition at 5 uM. O95136. actives 0.21% (n = 97,000); in the data active means inhibition above about 45%;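 further: CRE beta-lactamase reporter cells expressing human S1P2 stimulated with S1P; 0% = agonist at EC80 alone and 100% = agonist plus reference antagonist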
GALR2 agon conf: confirmation of human galanin receptor 2 (GALR2) agonists; actives 10% (n = 460); GALR2-expressing cells, agonist activation; AID 864; shares compounds with GALR2 agonist; activation, % at 5.6 µM; in the data active means activation above about 8.4%;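 further: 0% = buffer-only vehicle wells and 100% = full reference agonist response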
BLA activ ctr: counter-screen for GALR2 agonists: beta-lactamase reporter activators. AID 865. CHO NFAT-bla reporter, beta-lactamase FRET activation. shares compounds with GALR2 agonist. activation, % at 5.6 µM. actives 10% (n = 460);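 active means activation above the screen-wide mean activation plus 3 SD, cut at about 8% in these data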;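 further: 0% = DMSO with PBS wells and 100% = thapsigargin positive control wells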
GALR2 ant conf: confirmation of human galanin receptor 2 (GALR2) antagonists. shares compounds with GALR2 antag. GALR2-expressing cells, antagonist mode, inhibition. inhibition, % at 4 µM. actives 60% (n = 480). AID 866;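 further: cells stimulated with galanin at about its EC80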
BLA inhib ctr: inhibits beta-lactamase reporter in GALR2 antagonist counterscreen; shares compounds with GALR2 antag; CHO NFAT-BLA reporter, beta-lactamase FRET, thapsigargin-stimulated; inhibition, % at 4.2 µM; actives 36% (n = 480); AID 867;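 active means inhibition above the mean inhibition across tested compounds plus 3 SD, cut at about 27% in these data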;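 further: 0% = 500 nM thapsigargin stimulated wells and 100% = unstimulated BSA only wells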
* = called active by the depositor; nt = no result shown. Unless noted, no stated cut-off is given here; in the data, active means inhibition above about 27%; inactive means the rest.

SMILES	HIV Rev-RRE inh	EphB4 ephrin blk	S1P2 agonist	GALR2 antag	GALR2 agonist	S1P2 antag	GALR2 agon conf	BLA activ ctr	others
CC(C)CCP(=O)(O)c1ccccc1	2	0	0	-16	0	-5	nt	nt
COc1ccc(Cn2c(N)c(C(=O)NCc3ccco3)c3nc4ccccc4nc32)cc1	30	8	13	-11	13*	-9	8.6*	16*
CN(C)CCc1nc2ccccc2c(=O)n1-c1ccccc1	0	-4	4	-15	32*	-12	-1	-1
C=CCn1c(O)c(/C=C2/C=CC=N2)c(=O)[nH]c1=O	nt	nt	nt	35*	-1	nt	nt	nt	GALR2 ant conf=25;BLA inhib ctr=10
Clc1ccc(C(c2ccccc2)c2ncc[nH]2)cc1 (centres undefined)	nt	nt	nt	4	-1	nt	nt	nt
N#Cc1cc2c(nc1SCC(=O)Nc1cc(Cl)ccc1Cl)C1CCN2CC1	10	-1	14	3	11	-47	1	1
CC(=O)OC1(c2ccc(C)cc2)CN2CCC1c1ccccc12 (centres undefined)	0	0	-4	39*	-2	2	nt	nt	GALR2 ant conf=17;BLA inhib ctr=14
O=[N+]([O-])c1ccc(NCCO)c2ncccc12	nt	nt	nt	-1	-1	nt	nt	nt
COc1ccc(C(Nc2ccccc2)P(=O)(Oc2ccccc2)Oc2ccccc2)cc1 (centres undefined)	nt	nt	nt	6	-1	nt	nt	nt
CCOC(=O)C1=C(N)OC2=C(C(=O)CC(C)(C)C2)C12C(=O)Nc1ccccc12 (centres undefined)	2	5	-10	-2	-2	15	nt	nt
CCOC(=O)c1c(-n2c(C)cc(/C=C3/C(=O)NC(=O)N(CC)C3=O)c2C)sc2c1CCCC2	6	-10	-4	14	-3	9	nt	nt
O=C(CCCN1CCC2(CC1)C(=O)NCN2c1ccccc1)c1ccc(F)cc1	nt	nt	nt	10	16*	nt	8.8*	14*
CN1C(=O)C(=Cc2ccccc2OCc2ccccc2Cl)C(=O)N(C)C1=O	nt	nt	nt	-4	-1	nt	nt	nt
CCOC(=O)c1c(-n2c(C)cc(C=C3C(=O)NC(=S)NC3=O)c2C)sc2c1CCCC2	41*	2	-4	-4	-3	30	nt	nt
COc1cc(/C=C(/C)[N+](=O)[O-])ccc1OCc1ccccc1Cl	nt	nt	nt	4	11*	nt	0	-9
Nc1cc(Cl)c2nonc2c1[N+](=O)[O-]	nt	nt	nt	37*	4	nt	nt	nt	GALR2 ant conf=35*;BLA inhib ctr=12
CCOC(=O)c1c(N)n(Cc2ccco2)c2nc3ccccc3nc12	18	4	1	15	2	-17	nt	nt
Clc1ccc(COC(Cn2ccnc2)c2ccc(Cl)cc2Cl)c(Cl)c1 (centres undefined)	nt	nt	nt	-2	2	nt	nt	nt
N=C1c2ccccc2CN1NC(=O)c1ccc(Br)cc1	nt	nt	nt	3	-1	nt	nt	nt
CCOc1ccc(-n2c(O)c(C=Nc3ccc(N(CC)CC)cc3)c(=O)[nH]c2=O)cc1	71*	3	-4	-15	-1	23	nt	nt
O=c1cccc2n1CC1CC2CN(C(c2ccccc2)c2sc3ncnn3c2O)C1 (centres undefined)	nt	nt	nt	12	0	nt	nt	nt
COc1ccc(OCC(=O)Nc2ccc(Cl)cc2C(=O)c2ccccc2)cc1	10	-3	-2	-14	10	-5	-1	-3
COc1ccc2c(c1)c(C(=O)CN1CCC3(CC1)OCCO3)c(C)n2Cc1ccccc1	10	-7	-6	10	0	-18	nt	nt
COc1cc(/C=C/[N+](=O)[O-])ccc1O	nt	nt	nt	52*	-2	nt	nt	nt	GALR2 ant conf=55*;BLA inhib ctr=23
O=C(COc1ccccc1)Nc1ccc(Cl)cc1C(=O)c1ccccc1	nt	nt	nt	8	0	nt	nt	nt
CC1C(c2cccs2)=[N+]([O-])C(C)(C(=O)c2cccs2)N1O (centres undefined)	nt	nt	nt	-6	0	nt	nt	nt
CCN(c1ccc(C(O)(C(=O)OC)C(F)(F)F)cc1)S(=O)(=O)c1ccccc1 (centres undefined)	nt	nt	nt	7	16*	nt	0	-1
CC(=O)OC(C)(C)/C=C/C(=O)[C@](C)(O)[C@H]1[C@H](O)C[C@@]2(C)[C@@H]3CC=C4[C@H](C[C@H](O)C(=O)C4(C)C)[C@]3(C)C(=O)C[C@]12C	nt	nt	nt	72*	-3	nt	nt	nt	GALR2 ant conf=87*;BLA inhib ctr=102*

Source: PubChem BioAssay
